Assay [1] concerns Candida albicans. Nature of the assay: Antimicrobial activity against Candida albicans RCMB 05035 assessed as diameter of zone inhibition at 5 mg/ml after 72 hrs by agar well diffusion assay. The conditions noted are these: RCMB 05035, 72 h, read-out: DIZ. In kind it is functional. In a few lines: (§1)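 Fungi (1 x10^6 CFU/mL, 100 µL) were spread on Sabouraud dextrose agar. 10 mm wells were loaded with 100 µL of test solution at 5 mg/mL in DMSO, or amphotericin B standard at 1 mg/mL. A DMSO negative control was included. Plates were incubated 72 h at 28 °C. Inhibition zone diameter (mm) was recorded as the average of triplicate runs.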

The test system of assay [2] is Proteus vulgaris. Nature of the assay: Antimicrobial activity against Proteus vulgaris RCMB 010085 after overnight incubation by macro-tube dilution technique. Format: functional. The method in brief: (§2)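 Macro-tube twofold dilution following NCCLS guidance, run in nutrient broth. The first tube held 10 mg compound in 2.0 mL DMSO and was serially halved 1:1 into 1.0 mL broth through tube 14; tube 15 was the control. The inoculum was suspended to turbidity in 5.0 mL broth, 0.2 mL was diluted into 40 mL, and 1.0 mL was added per tube. Tubes were incubated overnight at 37 °C. MIC was the lowest concentration with no growth.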

Assay [3] has as its system Bacillus subtilis. Nature of the assay: Antimicrobial activity against Bacillus subtilis RCMB 010063 assessed as diameter of zone inhibition at 5 mg/ml after 24 hrs by agar well diffusion assay. Format: functional. The conditions noted are these: RCMB 010063, 24 h, read-out: DIZ. The method in brief: (§3)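 Agar well diffusion: 100 µL of 1 x10^8 CFU/mL bacteria was spread on nutrient agar. 10 mm wells received 100 µL of compound at 5 mg/mL in DMSO, or ampicillin or gentamycin standards at 1 mg/mL. DMSO served as negative control. Plates were incubated 24 h at 37 °C. Inhibition zone diameter (mm) was measured as the mean of triplicates.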

Assay [4] concerns Shigella flexneri. Nature of the assay: Antimicrobial activity against Shigella flexneri RCMB 0100542 after overnight incubation by macro-tube dilution technique. In kind it is functional. In a few lines: as §2
In assay [5] the test system is Staphylococcus epidermidis. In words: Potency index, ratio of Amphotericin B IC50 to compound IC50 for Staphylococcus epidermidis RCMB 010024. In kind it is functional.
Assay [6] concerns Bacillus subtilis. In words: Antimicrobial activity against Bacillus subtilis RCMB 010063 after overnight incubation by macro-tube dilution technique. In kind it is functional. The method in brief: as §2
Assay [7] concerns Klebsiella pneumoniae. In words: Antimicrobial activity against Klebsiella pneumoniae RCMB 010093 assessed as diameter of zone inhibition at 5 mg/ml after 24 hrs by agar well diffusion assay. Format: functional. The conditions noted are these: RCMB 010093, 24 h, read-out: DIZ. The method in brief: as §3
Assay [8] has as its system Shigella flexneri. In words: Antimicrobial activity against Shigella flexneri RCMB 0100542 assessed as diameter of zone inhibition at 5 mg/ml after 24 hrs by agar well diffusion assay. The conditions noted are these: RCMB 0100542, 24 h, read-out: DIZ. Format: functional. In a few lines:
as §3

The test system of assay [9] is Aspergillus fumigatus. In words: Antimicrobial activity against Aspergillus fumigatus RCMB 02564 assessed as diameter of zone inhibition at 5 mg/ml after 72 hrs by agar well diffusion assay. In kind it is functional. The conditions noted are these: RCMB 02564, 72 h, read-out: DIZ. In a few lines:
as §1

The subject of assay [10] is Candida albicans. In words: Antimicrobial activity against Candida albicans RCMB 05035 after 72 hrs by macro-tube dilution technique. Format: functional. Particulars: RCMB 05035, 72 h. In a few lines: (§4)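 Twofold macro-tube dilution following NCCLS guidance, run in malt extract broth. 10 mg compound in 2.0 mL DMSO in tube 1 was serially diluted 1:1 through tube 14 into 1.0 mL broth; tube 15 was the control. Culture was suspended to turbidity in 5.0 mL broth, 0.2 mL was diluted into 40 mL, and 1.0 mL was added per tube. Incubation was 72 h at 30 °C. MIC was the lowest concentration with no growth.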

The test system of assay [11] is Aspergillus fumigatus. Nature of the assay: Antimicrobial activity against Aspergillus fumigatus RCMB 02564 after 72 hrs by macro-tube dilution technique. Format: functional. Particulars: RCMB 02564, 72 h. In a few lines:
as §4

Assay [12] has as its system Aspergillus clavatus. Nature of the assay: Antimicrobial activity against Aspergillus clavatus RCMB 02593 after 72 hrs by macro-tube dilution technique. Format: functional. The conditions noted are these: RCMB 02593, 72 h. The method in brief:
as §4

Assay [13] concerns Proteus vulgaris. Nature of the assay: Antimicrobial activity against Proteus vulgaris RCMB 010085 assessed as diameter of zone inhibition at 5 mg/ml after 24 hrs by agar well diffusion assay. Format: functional. Particulars: RCMB 010085, 24 h, read-out: DIZ. The method in brief: as §3
Assay [14] deals with Klebsiella pneumoniae. In words: Antimicrobial activity against Klebsiella pneumoniae RCMB 010093 after overnight incubation by macro-tube dilution technique. Format: functional. The method in brief:
as §2

The subject of assay [15] is Staphylococcus aureus. In words: Antimicrobial activity against Staphylococcus aureus RCMB 010027 after overnight incubation by macro-tube dilution technique. Format: functional. In a few lines:
as §2

The subject of assay [16] is Staphylococcus aureus. In words: Antimicrobial activity against Staphylococcus aureus RCMB 010027 assessed as diameter of zone inhibition at 5 mg/ml after 24 hrs by agar well diffusion assay. In kind it is functional. Particulars: RCMB 010027, 24 h, read-out: DIZ. In a few lines:
as §3

Assay [17] concerns Staphylococcus epidermidis. Nature of the assay: Antimicrobial activity against Staphylococcus epidermidis RCMB 010024 assessed as diameter of zone inhibition at 5 mg/ml after 24 hrs by agar well diffusion assay. In kind it is functional. The conditions noted are these: RCMB 010024, 24 h, read-out: DIZ. In a few lines:
as §3

Assay [18] concerns Aspergillus clavatus. In words: Antimicrobial activity against Aspergillus clavatus RCMB 02593 assessed as diameter of zone inhibition at 5 mg/ml after 72 hrs by agar well diffusion assay. Format: functional. The conditions noted are these: RCMB 02593, 72 h, read-out: DIZ. In a few lines: as §1
The subject of assay [19] is Staphylococcus epidermidis. In words: Antimicrobial activity against Staphylococcus epidermidis RCMB 010024 after overnight incubation by macro-tube dilution technique. In kind it is functional. The method in brief: as §2
Assay [20] concerns Proteus vulgaris. Nature of the assay: Potency index, ratio of Gentamycin IC50 to compound IC50 for Proteus vulgaris RCMB 010085. In kind it is functional.
Assay [21] relates to Candida albicans. In words: Potency index, ratio of Amphotericin B IC50 to compound IC50 for Candida albicans RCMB 05035. In kind it is functional.
The subject of assay [22] is Aspergillus clavatus. In words: Potency index, ratio of Amphotericin B IC50 to compound IC50 for Aspergillus clavatus RCMB 02593. Format: functional.
The test system of assay [23] is Shigella flexneri. In words: Potency index, ratio of Gentamycin IC50 to compound IC50 for Shigella flexneri RCMB 0100542. Format: functional.
The subject of assay [24] is Klebsiella pneumoniae. Nature of the assay: Antimicrobial activity against Klebsiella pneumoniae RCMB 010093 assessed as diameter of zone inhibition at 1 mg/ml after 24 hrs by agar well diffusion assay. In kind it is functional, organism-based. The method in brief: (§5)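 Agar well diffusion on nutrient agar spread with 100 µL of bacterial suspension at 1 x10^8 CFU/mL. Wells 10 mm wide were loaded with 100 µL of solution: test compounds at 5 mg/mL in DMSO, ampicillin or gentamycin standards at 1 mg/mL, DMSO negative control. Plates were incubated 24 h at 37 °C, and inhibition zone diameter (mm) was averaged over triplicates.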

Assay [25] has as its system Shigella flexneri. Nature of the assay: Antimicrobial activity against Shigella flexneri RCMB 0100542 assessed as diameter of zone inhibition at 1 mg/ml after 24 hrs by agar well diffusion assay. In kind it is functional, organism-based. In a few lines:
as §5

For assay [26], the system named is Proteus vulgaris. In words: Antimicrobial activity against Proteus vulgaris RCMB 010085 assessed as diameter of zone inhibition at 1 mg/ml after 24 hrs by agar well diffusion assay. In kind it is functional, organism-based. The method in brief:
as §5

≈ marks a conversion by molar mass, not a printed value.

This is an account of results in ChEMBL document CHEMBL4138150, “Quinoline derivatives bearing pyrazole moiety: Synthesis and biological evaluation as possible antibacterial and antifungal agents” (2018).

For the compound `COc1ccc(C2CC(c3ccc(Oc4ccc5ccccc5n4)cc3)=NN2c2ccccc2)cc1` (stereo unspecified), the zone of inhibition at 5000 µg/mL is 23.5 mm in the assay on Candida albicans [1]; 28.7 mm in the assay on Bacillus subtilis [3]; 26.1 mm with Klebsiella pneumoniae [7]; 23.3 mm in the assay on Shigella flexneri [8]; 23.5 mm in the assay on Aspergillus fumigatus [9]; 24.5 mm with Proteus vulgaris [13]. In addition, the zone of inhibition at 5000 µg/mL was 29 mm in the assay on Staphylococcus aureus [16], 26.2 mm in [17] and 22.9 mm in the assay with Aspergillus clavatus [18]. Further, the MIC was determined as 9.9 µg/mL (≈ 21 µM) against Proteus vulgaris [2]; 0.48 µg/mL (≈ 1.02 µM) against Shigella flexneri [4]; 0.06 µg/mL (≈ 0.127 µM) against Bacillus subtilis [6]; 0.48 µg/mL (≈ 1.02 µM) in the assay on Candida albicans [10]; 1.95 µg/mL (≈ 4.14 µM) against Aspergillus fumigatus [11]; 3.9 µg/mL (≈ 8.27 µM) against Aspergillus clavatus [12]. Moreover, the MIC was 3.9 µg/mL (≈ 8.27 µM) in the assay with Klebsiella pneumoniae [14], 0.24 µg/mL (≈ 0.509 µM) in the assay with Staphylococcus aureus [15] and 0.24 µg/mL (≈ 0.509 µM) in assay [19]. In [5], the Ratio came out at 2.

On to `N#Cc1c(-c2ccc(Cl)cc2Cl)nn(-c2ccc3ccccc3n2)c1N`, for which the Ratio came to 2 in the assay with Proteus vulgaris [20], 4 in the assay with Candida albicans [21], 4 in the assay with Aspergillus clavatus [22] and 4 in the assay with Shigella flexneri [23]. In addition, the zone of inhibition at 5000 µg/mL in the assay with Candida albicans [1] was determined as 24.8 mm; in the assay on Bacillus subtilis [3], 25.8 mm; in the assay with Klebsiella pneumoniae [7] it was 21.6 mm; in the assay on Shigella flexneri [8], 23.2 mm; with Aspergillus fumigatus [9] it was 20.9 mm; in the assay with Proteus vulgaris [13] it was 20.6 mm. Further, the figures for the zone of inhibition at 5000 µg/mL (with Staphylococcus aureus [16]; in assay [17]; in the assay with Aspergillus clavatus [18]) were 21.6 mm, 22.3 mm and 22.3 mm, respectively. In addition, the MIC against Proteus vulgaris [2] turned out to be 0.98 µg/mL (≈ 2.58 µM); against Shigella flexneri [4], 0.12 µg/mL (≈ 0.316 µM); in the assay on Bacillus subtilis [6], 0.12 µg/mL (≈ 0.316 µM); with Candida albicans [10], 0.12 µg/mL (≈ 0.316 µM); against Aspergillus fumigatus [11], 0.98 µg/mL (≈ 2.58 µM); against Aspergillus clavatus [12] it was 0.49 µg/mL (≈ 1.29 µM). Also, the MIC (with Klebsiella pneumoniae [14]; against Staphylococcus aureus [15]; in assay [19]) was 0.49 µg/mL (≈ 1.29 µM) throughout.

Turning to `Clc1ccccc1C1CC(c2ccc(Oc3ccc4ccccc4n3)cc2)=NN1` (stereo unspecified), the Ratio with Proteus vulgaris [20] is 2. In addition, the zone of inhibition at 5000 µg/mL worked out at 18.5 mm with Candida albicans [1]; 24.2 mm in the assay on Bacillus subtilis [3]; 22.8 mm in the assay on Klebsiella pneumoniae [7]; 23.6 mm in the assay with Shigella flexneri [8]; 21.4 mm with Aspergillus fumigatus [9]; 23.6 mm in the assay with Proteus vulgaris [13]. Also, the values for the zone of inhibition at 5000 µg/mL (in the assay with Staphylococcus aureus [16]; in assay [17]; in the assay with Aspergillus clavatus [18]) were 23.9 mm, 25.3 mm and 17.5 mm, respectively. Further, the MIC in the assay on Proteus vulgaris [2] came out at 0.97 µg/mL (≈ 2.43 µM); with Shigella flexneri [4], 1.95 µg/mL (≈ 4.88 µM); in the assay on Bacillus subtilis [6], 1.95 µg/mL (≈ 4.88 µM); in the assay with Candida albicans [10], 1.95 µg/mL (≈ 4.88 µM); against Aspergillus fumigatus [11], 7.81 µg/mL (≈ 19.5 µM); against Aspergillus clavatus [12], 15.6 µg/mL (≈ 39.1 µM). The MIC in the assay with Klebsiella pneumoniae [14] amounted to 1.95 µg/mL (≈ 4.88 µM); against Staphylococcus aureus [15], 0.97 µg/mL (≈ 2.43 µM); in assay [19] it was 0.97 µg/mL (≈ 2.43 µM).

Turning to GENTAMICIN, the MIC with Proteus vulgaris [2] amounted to 1.95 µg/mL; in the assay on Shigella flexneri [4] it was 0.48 µg/mL; against Klebsiella pneumoniae [14] it was 0.24 µg/mL. The figures for the inhibition zone (IZ) with Klebsiella pneumoniae [24], with Shigella flexneri [25] and with Proteus vulgaris [26] were 26.3 mm, 24.8 mm and 23.4 mm, respectively.
